≈ marks a conversion by molar mass, not a printed value.
system: Staphylococcus aureus; assay: In vitro antibacterial activity for minimum inhibition concentration (MIC) required to inhibit growth of Staphylococcus aureus; type: functional
Procedure, shortened: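 Broth microdilution in brain/heart infusion broth, inoculated with a standardized suspension to a final 10^5 viable cells/mL. Incubation 20 h at 37 °C. MIC read as the lowest concentration preventing visible growth.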

Compared with `CSC1OC(C(NC(=O)[C@@H]2NCCC[C@@H]2C)C(C)Cl)C(O)C(O)C1O` (stereo partly drawn), `CSC1OC(C(NC(=O)[C@H]2NCCCC2C)C(C)Cl)C(O)C(O)C1O` (stereo partly drawn) is 2-fold lower in MIC: 25 µg/mL (≈ 63 µM) for the first, 12.5 µg/mL (≈ 31.5 µM) for the second.

`CC[C@H]1CC[C@@H](C(=O)NC(C(C)Cl)C2OC(SC)C(O)C(O)C2O)NC1` (stereo partly drawn) and `CC[C@@H]1CC[C@H](C(=O)NC(C(C)Cl)C2OC(SC)C(O)C(O)C2O)NC1` (stereo partly drawn) are within 1.5-fold of each other in MIC: 2 µg/mL (≈ 4.87 µM) for the first, 2.5 µg/mL (≈ 6.08 µM) for the second.

First: CSC1OC(C(NC(=O)[C@@H]2CCCCN2C)C(C)Cl)C(O)C(O)C1O (stereo partly drawn)
Second: CSC1OC(C(NC(=O)[C@H]2CCCCN2C)C(C)Cl)C(O)C(O)C1O (stereo partly drawn)
The MIC of the first is lower: 3.9 µg/mL (≈ 9.83 µM) for the first, greater than 100 µg/mL for the second.

`CC[C@H]1CCC[C@@H](C(=O)NC(C(C)Cl)C2OC(SC)C(O)C(O)C2O)N1` (stereo partly drawn) and `CC[C@@H]1CCC[C@H](C(=O)NC(C(C)Cl)C2OC(SC)C(O)C(O)C2O)N1` (stereo partly drawn) cannot be ordered by MIC: greater than 25 µg/mL for the first, greater than 25 µg/mL for the second.

Compared with `CSC1OC(C(NC(=O)[C@@H]2CCCCCN2)C(C)Cl)C(O)C(O)C1O` (stereo partly drawn), `CSC1OC(C(NC(=O)[C@H]2CCCCCN2)C(C)Cl)C(O)C(O)C1O` (stereo partly drawn) is higher in MIC: 1.56 µg/mL (≈ 3.93 µM) for the first, greater than 100 µg/mL for the second.

First: CSC1OC(C(NC(=O)[C@@H]2CCCCN2)C(C)Cl)C(O)C(O)C1O (stereo partly drawn)
Second: CSC1OC(C(NC(=O)[C@H]2CCCCN2)C(C)Cl)C(O)C(O)C1O (stereo partly drawn)
The MIC of the first is 6.4-fold lower: 3.9 µg/mL (≈ 10.2 µM) for the first, 25 µg/mL (≈ 65.3 µM) for the second.

First: CC[C@H]1CCN(CCO)[C@@H](C(=O)NC(C(C)Cl)C2OC(SC)C(O)C(O)C2O)C1 (stereo partly drawn)
Second: CC[C@@H]1CCN(CCO)[C@H](C(=O)NC(C(C)Cl)C2OC(SC)C(O)C(O)C2O)C1 (stereo partly drawn)
The MIC of the first is higher: greater than 160 µg/mL for the first, 2.5 µg/mL (≈ 5.49 µM) for the second.

Going from `CSC1OC(C(NC(=O)c2ncccc2C)C(C)Cl)C(O)C(O)C1O` (stereo not drawn) to `CSC1OC(C(NC(=O)c2ccccn2)C(C)Cl)C(O)C(O)C1O` (stereo not drawn), the MIC falls from greater than 100 µg/mL to 62.5 µg/mL (≈ 166 µM).

`CSC1OC(C(NC(=O)c2cc(C(C)(C)C)ccn2)C(C)Cl)C(O)C(O)C1O` (stereo not drawn) and `CCc1ccnc(C(=O)NC(C(C)Cl)C2OC(SC)C(O)C(O)C2O)c1` (stereo not drawn) cannot be ordered by MIC: greater than 100 µg/mL for the first, 1000 µg/mL (≈ 2470 µM) for the second.

First: CCCc1ccnc(C(=O)NC(C(C)Cl)C2OC(SC)C(O)C(O)C2O)c1 (stereo not drawn)
Second: CCCCCCc1ccnc(C(=O)NC(C(C)Cl)C2OC(SC)C(O)C(O)C2O)c1 (stereo not drawn)
The MIC of the first is higher: greater than 100 µg/mL for the first, 50 µg/mL (≈ 108 µM) for the second.

First: CCCC[C@H]1CCN[C@@H](C(=O)NC(C(C)Cl)C2OC(SC)C(O)C(O)C2O)C1 (stereo partly drawn)
Second: CCCC[C@@H]1CCN[C@H](C(=O)NC(C(C)Cl)C2OC(SC)C(O)C(O)C2O)C1 (stereo partly drawn)
The MIC of the first is 520-fold higher: 31.2 µg/mL (≈ 71.1 µM) for the first, 0.06 µg/mL (≈ 0.137 µM) for the second.

Going from `CC[C@H]1CCN[C@@H](C(=O)N[C@@H]([C@H]2O[C@H](SC)[C@H](O)[C@@H](O)[C@H]2O)[C@H](C)Cl)C1` to `CCC[C@@H]1CCN[C@H](C(=O)NC(C(C)Cl)C2OC(SC)C(O)C(O)C2O)C1` (stereo partly drawn), the MIC falls from 250 µg/mL (≈ 608 µM) to 0.5 µg/mL (≈ 1.18 µM) (500-fold).

Going from `CSC1OC(C(NC(=O)[C@@H]2C[C@H](C(C)(C)C)CCN2)C(C)Cl)C(O)C(O)C1O` (stereo partly drawn) to `CSC1OC(C(NC(=O)[C@H]2C[C@@H](C(C)(C)C)CCN2)C(C)Cl)C(O)C(O)C1O` (stereo partly drawn), the MIC rises from 2 µg/mL (≈ 4.56 µM) to greater than 25 µg/mL.

Going from `CCCCCCCC[C@@H]1CCN[C@H](C(=O)NC(C(C)Cl)C2OC(SC)C(O)C(O)C2O)C1` (stereo partly drawn) to `CCCCCC[C@@H]1CCN[C@H](C(=O)NC(C(C)Cl)C2OC(SC)C(O)C(O)C2O)C1` (stereo partly drawn), the MIC falls from 0.3 µg/mL (≈ 0.606 µM) to 0.03 µg/mL (≈ 0.0642 µM) (10-fold).

`CCCCCC[C@@H]1CCN(C)[C@H](C(=O)NC(C(C)Cl)C2OC(SC)C(O)C(O)C2O)C1` (stereo partly drawn) and `CC[C@@H]1CCN(C)[C@H](C(=O)NC(C(C)Cl)C2OC(SC)C(O)C(O)C2O)C1` (stereo partly drawn) are within 1.5-fold of each other in MIC: 0.3 µg/mL (≈ 0.624 µM) for the first, 0.2 µg/mL (≈ 0.471 µM) for the second.

Going from `CSC1OC(C(NC(=O)[C@@H]2CC3CCN2CC3)C(C)Cl)C(O)C(O)C1O` (stereo partly drawn) to `CSC1OC(C(NC(=O)[C@H]2CC3CCN2CC3)C(C)Cl)C(O)C(O)C1O` (stereo partly drawn), the MIC falls from greater than 100 µg/mL to 50 µg/mL (≈ 122 µM).

First: CCCCCC[C@H]1CCN[C@@H](C(=O)NC(C(C)Cl)C2OC(SC)C(O)C(O)C2O)C1 (stereo partly drawn)
Second: CCC[C@H]1CCN[C@@H](C(=O)NC(C(C)Cl)C2OC(SC)C(O)C(O)C2O)C1 (stereo partly drawn)
The MIC of the first is lower: 0.5 µg/mL (≈ 1.07 µM) for the first, greater than 25 µg/mL for the second.

`CSC1OC(C(NC(=O)c2cccnc2)C(C)Cl)C(O)C(O)C1O` (stereo not drawn) and `CSC1OC(C(NC(=O)c2ccncc2)C(C)Cl)C(O)C(O)C1O` (stereo not drawn) cannot be ordered by MIC: greater than 100 µg/mL for the first, greater than 1000 µg/mL for the second.

`CSC1OC(C(NC(=O)[C@H]2CCCNC2)C(C)Cl)C(O)C(O)C1O` (stereo partly drawn) and `CSC1OC(C(NC(=O)[C@@H]2CCCNC2)C(C)Cl)C(O)C(O)C1O` (stereo partly drawn) cannot be ordered by MIC: greater than 80 µg/mL for the first, greater than 80 µg/mL for the second.

`CCc1ccc(C(=O)NC(C(C)Cl)C2OC(SC)C(O)C(O)C2O)nc1` (stereo not drawn) and `CCc1cccc(C(=O)NC(C(C)Cl)C2OC(SC)C(O)C(O)C2O)n1` (stereo not drawn) cannot be ordered by MIC: 62.5 µg/mL (≈ 154 µM) for the first, greater than 25 µg/mL for the second.

`CSC1OC(C(NC(=O)[C@H]2CCC[C@@H](C)N2)C(C)Cl)C(O)C(O)C1O` (stereo partly drawn) and `CSC1OC(C(NC(=O)[C@@H]2CCC[C@H](C)N2)C(C)Cl)C(O)C(O)C1O` (stereo partly drawn) cannot be ordered by MIC: greater than 25 µg/mL for the first, greater than 25 µg/mL for the second.

Compared with `CSC1OC(C(NC(=O)[C@@H]2CCN2)C(C)Cl)C(O)C(O)C1O` (stereo partly drawn), `CS[C@H]1O[C@H](C(NC(=O)C2CCNCC2)C(C)Cl)[C@H](O)[C@H](O)[C@H]1O` (stereo partly drawn) is higher in MIC: 25 µg/mL (≈ 70.5 µM) for the first, greater than 80 µg/mL for the second.

`CSC1OC(C(NC(=O)c2cccc(C)n2)C(C)Cl)C(O)C(O)C1O` (stereo not drawn) and `CCCCCCCCc1ccnc(C(=O)NC(C(C)Cl)C2OC(SC)C(O)C(O)C2O)c1` (stereo not drawn) cannot be ordered by MIC: greater than 25 µg/mL for the first, greater than 10 µg/mL for the second.

Going from `CC[C@H]1CCN(C)[C@@H](C(=O)NC(C(C)Cl)C2OC(SC)C(O)C(O)C2O)C1` (stereo partly drawn) to `CCCC[C@@H]1CCN(CCO)[C@H](C(=O)NC(C(C)Cl)C2OC(SC)C(O)C(O)C2O)C1` (stereo partly drawn), the MIC falls from greater than 100 µg/mL to 0.16 µg/mL (≈ 0.331 µM).

— ChEMBL document CHEMBL1122773 (1984)
